According to ChEMBL document CHEMBL2157970, “New prenylated isoflavonoids as protein tyrosine phosphatase 1B (PTP1B) inhibitors from Erythrina addisoniae” (Bioorg Med Chem, 2012):

What was measured:
[1] = system: MCF7; assay: Cytotoxicity against human MCF7 cells after 48 hrs by MTT assay; type: functional, cell-based
Method in brief: (§1)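 Cells kept in DMEM with 10% heat-inactivated FBS, 4.5 g/L D-glucose, sodium pyruvate and L-glutamine at 37 °C, 5% CO2. Seeded at 1 × 10^4 cells/well, left to adhere 24 h, then exposed 48 h to a range of concentrations at 0.05% (v/v) DMSO final. MTT added for 4 h, absorbance at 550 nm. Viability taken relative to control wells; IC50 from triplicates, mean ± SD.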

[2] = Cytotoxicity against human MCF7/ADR cells after 48 hrs by MTT assay; type: functional, cell-based, NCI/ADR-RES; method in brief: as §1
[3] = target: T1, Tyrosine-protein phosphatase non-receptor type 1 (Homo sapiens, UniProt P18031); assay: Inhibition of human recombinant PTP1B using p-nitrophenyl phosphate as substrate after 30 mins
T1 sequence (P18031 whole entry): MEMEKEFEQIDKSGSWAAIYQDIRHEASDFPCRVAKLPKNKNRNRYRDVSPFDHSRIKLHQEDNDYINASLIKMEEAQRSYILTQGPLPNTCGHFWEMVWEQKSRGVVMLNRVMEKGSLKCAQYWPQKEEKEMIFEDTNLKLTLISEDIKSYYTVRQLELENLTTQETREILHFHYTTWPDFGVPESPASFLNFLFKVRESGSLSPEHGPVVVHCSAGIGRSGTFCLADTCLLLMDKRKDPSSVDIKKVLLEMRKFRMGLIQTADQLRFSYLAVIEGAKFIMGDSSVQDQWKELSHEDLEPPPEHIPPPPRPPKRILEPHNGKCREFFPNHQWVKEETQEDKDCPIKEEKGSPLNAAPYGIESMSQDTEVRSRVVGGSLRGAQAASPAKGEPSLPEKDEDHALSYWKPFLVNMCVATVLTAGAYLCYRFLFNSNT
Method in brief: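 Human recombinant enzyme (0.05–0.1 µg) with 2 mM p-NPP in 50 mM citrate pH 6.0, 0.1 M NaCl, 1 mM EDTA, 1 mM DTT, 37 °C for 30 min. IC50 by regression, mean ± SD of three replicates.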

[4] = system: MDA-MB-231; assay: Cytotoxicity against human MDA-MB-231 cells after 48 hrs by MTT assay; type: functional, cell-based; method in brief: as §1
[5] = system: NCI/ADR-RES; assay: Ratio of tamoxifen IC50 to compound IC50 for human MCF7/ADR cells; type: functional
[6] = system: MDA-MB-231; assay: Ratio of tamoxifen IC50 to compound IC50 for human MDA-MB-231 cells; type: functional
[7] = Homo sapiens, MCF7, 48 h, read-out: IC50
[8] = Homo sapiens, NCI/ADR-RES, 48 h, read-out: IC50
[9] = Homo sapiens, MDA-MB-231, 48 h, read-out: IC50

SMILES	IC50 [3] [µM]	IC50 [1, 7] [µM]	IC50 [2, 8] [µM]	IC50 [4, 9] [µM]	Ratio IC50 [5]	Ratio IC50 [6]	IC50 ([1]; mcf7)	IC50 ([2]; nci/adr-res)	IC50 ([4]; mda-mb-231)
CC(C)=CCc1c2c(c(O)c3c(=O)c(-c4ccc(O)cc4)coc13)CC(C(C)(C)O)O2 (centres undefined) [ECHRENONE B10]	24.2	4.32	5.76	3.97	1.93	>3			
CC(C)=CCc1cc(-c2coc3c(CC=C(C)C)c(O)ccc3c2=O)ccc1O [ERYSUBIN F]	7.8								
COc1ccc([C@H]2COc3cc(O)cc(O)c3C2=O)cc1CC=C(C)C [ERYTHRADDISON III]	4.6	6.84	9.22	6.92					
CC/C(=C(\c1ccccc1)c1ccc(OCCN(C)C)cc1)c1ccccc1 [TAMOXIFEN]		11.4							

Now from value to compound, other results behind:

IC50 [3] [µM]	SMILES	IC50 [1, 7] [µM]	IC50 [2, 8] [µM]	IC50 [4, 9] [µM]	Ratio IC50 [5]	Ratio IC50 [6]	IC50 ([1]; mcf7)	IC50 ([2]; nci/adr-res)	IC50 ([4]; mda-mb-231)
17.4	CC(C)=CCc1cc2c(=O)c(-c3ccc(O)cc3O)coc2c(CC=C(C)C)c1O [ERYTHRADDISON II]	11.4	6.75	4.57					
13.8	COc1cc2c(cc1[C@H]1COc3cc(O)cc(O)c3C1=O)C=CC(C)(C)O2 [ERYTHRADDISON IV]	11	6.06	6.34					
> 30	COC(c1c2c(c(O)c3c(=O)c(-c4ccc(O)cc4)coc13)C=CC(C)(C)O2)C(O)C(C)(C)O (centres undefined) [ERYTHRADDISON I]						Not Active	Not Active	Not Active
